Experimental findings from ChEMBL document CHEMBL1127837, “6,9-Bis[(aminoalkyl)amino]benzo[g]isoquinoline-5,10-diones. A novel class of chromophore-modified antitumor anthracene-9,10-diones: synthesis and antitumor evaluations” (J Med Chem, 1994) are described below.

Values after ≈ are worked out from the molar mass of the structure shown. Values joined by “and” are separate entries in the source; they are usually repeats but may differ in a detail not shown here. Identical values can stand only once.

The subject of series [1] is L1210. Kind of series: Tested in vitro for inhibitory activity against L1210 murine leukemia. Format: functional, cell-based. To be noted: Mus musculus. The method in brief:
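L1210 suspension cells grown in McCoy's 5A with 10% horse serum, 10% CO2, 37 °C. Drug dissolved in water and added to 10^5 cells/tube at final 0.01, 0.1, 1 and 10 µg/mL.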

Series [2] relates to P388. Kind of series: Tested for antitumor activity against P388 murine leukemia. Format: functional, Mus musculus. The gist of the method: (§1)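 P388 cells kept by serial ip passage (10^5 cells) in DBA2 male mice. CD2F1 mice inoculated iv with 10^6 cells on day 0. Drug given iv on days 1, 4 and 7. Daily observation for toxicity and survival over 60 days. Median survival time per group, expressed as %T/C = MST treated/MST control × 100.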

Series [3] can be described thus: Resistance index is the ratio of IC50 of resistant cell line/IC50 of sensitive cell line. Format: functional. The method in brief: (§2)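 LoVo and doxorubicin-resistant LoVo/Dx colon cells grown in Ham's F12 with 10% fetal calf serum, glutamine, vitamins and Hepes at 37 °C. 2.5 × 10^5 cells/mL plated and preincubated 24 h, then exposed to drug for 144 h. MTT read-out at 570 nm. IC50 (µg/mL) derived; resistance index = IC50 resistant / IC50 sensitive line.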

A short description of series [4]: (§3) The compound was tested for antitumor activity against P388 murine leukemia by measuring maximum tolerated dose. To be noted: mouse, in vivo; read-out: LD10. The class given is ADME, organism-based. The method in brief:
(§4)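 CD2F1 mice were given 10^6 P388 cells iv, followed by iv treatment on days 1, 4 and 7 after transplantation. Mice were observed daily for toxicity and survival for 60 days. The value is the maximum tolerated dose, taken as LD10, or else the maximum dose administered.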

The subject of series [5] is LoVo/DX (Homo sapiens). Kind of series: Tested in vitro for cytotoxic activity against Doxorubicin resistant Human colon Adenocarcinoma cell line.
Series [6] has as its system LoVo. Kind of series: Tested in vitro for cytotoxic activity against Human colon Adenocarcinoma sensitive cell line (LoVo). Format: functional, cell-based. The gist of the method: as §2
In series [7] the test system is Mus musculus. Kind of series: The compound was tested for antitumor activity against P388 murine leukemia at 40 (mg/kg/day) dose; 25/37 toxic deaths/total no of mice. Format: ADME, organism-based. As to conditions: in vivo.
The species named for series [8] is Mus musculus. The description is as §3. To be noted: in vivo. The class given is ADME, organism-based. The method in brief: as §4
In series [9] the test system is Mus musculus. Kind of series: The compound was tested for antitumor activity against P388 murine leukemia at 40 (mg/kg/day) dose. Format: functional. The method in brief:
as §1

The subject of series [10] is Mus musculus. Kind of series: The compound was tested for antitumor activity against P388 murine leukemia at 22 (mg/kg/day) dose; 1/8 toxic deaths/total no of mice. The class given is ADME, organism-based. To be noted: in vivo.
In series [11] the test system is Mus musculus. Kind of series: The compound was tested for antitumor activity against P388 murine leukemia at 27 (mg/kg/day) dose;7/55 toxic deaths/total no of mice. The class given is ADME, organism-based. To be noted: in vivo.
Series [12] concerns Mus musculus. Kind of series: The compound was tested for antitumor activity against P388 murine leukemia at 60 (mg/kg/day) dose; 15/16 toxic deaths/total no of mice. The class given is ADME, organism-based. To be noted: in vivo.
The test system of series [13] is Mus musculus. Kind of series: The compound was tested for antitumor activity against P388 murine leukemia at 8(mg/kg/day) dose; 0/8 toxic deaths/total no of mice. The class given is ADME, organism-based. As to conditions: in vivo.
In series [14] the test system is Mus musculus. Kind of series: The compound was tested for antitumor activity against P388 murine leukemia at 27 (mg/kg/day) dose. Format: functional. The gist of the method: as §1
Series [15] deals with Mus musculus. Kind of series: The compound was tested for antitumor activity against P388 murine leukemia at 18 (mg/kg/day) dose; 1/40 toxic deaths/total no of mice. Format: ADME, organism-based. As to conditions: in vivo.
In series [16] the test system is Mus musculus. Kind of series: The compound was tested for antitumor activity against P388 murine leukemia at 60 (mg/kg/day) dose. Format: functional. The gist of the method: as §1
In series [17] the test system is Mus musculus. Kind of series: The compound was tested for antitumor activity against P388 murine leukemia at 8 (mg/kg/day) dose. The class given is functional. The gist of the method:
as §1

Series [18] has as its system Mus musculus. Kind of series: The compound was tested for antitumor activity against P388 murine leukemia at 12 (mg/kg/day) dose. Format: functional. The gist of the method: as §1
For series [19], the system named is Mus musculus. Kind of series: The compound was tested for antitumor activity against P388 murine leukemia at 22 (mg/kg/day) dose. Format: functional. The method in brief:
as §1

For series [20], the system named is Mus musculus. Kind of series: The compound was tested for antitumor activity against P388 murine leukemia at 12(mg/kg/day) dose; 0/16 toxic deaths/total no of mice. To be noted: in vivo.
In series [21] the test system is Mus musculus. Kind of series: The compound was tested for antitumor activity against P388 murine leukemia at 18 (mg/kg/day) dose. The class given is functional. The method in brief:
as §1

The test system of series [22] is Mus musculus. Kind of series: The compound was tested for antitumor activity against P388 murine leukemia at 9 (mg/kg/day) dose; 3/8 -no. of toxic deaths/no. of mice. Format: ADME, organism-based. As to conditions: in vivo.
For series [23], the system named is Mus musculus. Kind of series: The compound was tested for antitumor activity against P388 murine leukemia at 9 (mg/kg/day) dose. Format: functional. The method in brief: as §1
In series [24] the test system is Mus musculus. Kind of series: The compound was tested for antitumor activity against P388 murine leukemia at 6 (mg/kg/day) dose; 0/15 -no. of toxic deaths/no. of mice. Format: ADME, organism-based. As to conditions: in vivo.
Series [25] relates to Mus musculus. Kind of series: The compound was tested for antitumor activity against P388 murine leukemia at 6 (mg/kg/day) dose. Format: functional. The gist of the method: as §1
In series [26] the test system is Mus musculus. Kind of series: The compound was tested for antitumor activity against P388 murine leukemia at 7.5 (mg/kg/day) dose; 0/16 -no. of toxic deaths/no. of mice. The class given is ADME, organism-based. As to conditions: in vivo.
Series [27] concerns Mus musculus. Kind of series: The compound was tested for antitumor activity against P388 murine leukemia at 2 (mg/kg/day) dose; 0/82 -no. of toxic deaths/no. of mice. Format: ADME, organism-based. To be noted: in vivo.
The test system of series [28] is Mus musculus. Kind of series: The compound was tested for antitumor activity against P388 murine leukemia at 3 (mg/kg/day) dose; 12/132 -no. of toxic deaths/no. of mice. The class given is ADME, organism-based. As to conditions: in vivo.
The species named for series [29] is Mus musculus. Kind of series: The compound was tested for antitumor activity against P388 murine leukemia by measuring median survival time of treated mice/median survival time of control x 100. The class given is functional.
Series [30] relates to Mus musculus. Kind of series: The compound was tested for antitumor activity against P388 murine leukemia at 4 (mg/kg/day) dose; 43/48 -no. of toxic deaths/no. of mice. Format: ADME, organism-based. To be noted: in vivo.

The IC50 is the midpoint of a concentration-inhibition curve. Lower therefore signals inhibition by little substance. In general, T/C refers to the result in the treated group divided by that in the control group, in per cent. As to `O=C1c2ccncc2C(=O)c2c(NCCNCCO)ccc(NCCNCCO)c21`, the IC50 in series [1] turned out to be 0.06 µg/mL (≈ 0.145 µM); in series [5], 99.5 µg/mL (≈ 241 µM); in series [6] it was 1.3 µg/mL (≈ 3.14 µM). For the same molecule, the T/C in [2] was determined as 118%. In series [3], the Ratio was found to be 76. Besides, the MTD in [4] is 40 mg/kg/day.
`Cl.NCCNc1ccc(NCCN)c2c1C(=O)c1ccncc1C2=O`: the IC50 in series [1] was 0.01 µg/mL. Moreover, the Toxic deaths in [7] is given as 25; in series [10] it was 1; in series [11], 7; in series [12], 15; in series [13] it was 0; in series [15] it was 1. For the same molecule, the Toxic deaths in series [20] worked out at 0. For the same molecule, the maximum tolerated dose in series [8] is 27 mg/kg/day. The T/C is reported as 128% in series [9]; 230% in series [14]; 36% in series [16]; 162% in series [17]; 194% in [18]; 250% in [19]. Further, the T/C in series [21] was 206%.
With `COc1cccc2c1C(=O)c1c(O)c3c(c(O)c1C2=O)C[C@@](O)(C(=O)CO)C[C@@H]3O[C@H]1C[C@H](N)[C@H](O)[C@H](C)O1` [DOXORUBICIN], the T/C in series [2] is on record as 181%; in series [23], 222%; in series [25], 175%. Further, the Ratio in [3] came to 133. Also, in [4], the MTD was found to be 7.5 mg/kg/day. The results for the Toxic deaths in series [22], in [24] and in series [26] were 3, 0 and 0, respectively. Besides, the figures for the IC50 in [5] and in series [6] were 4 µg/mL (≈ 7.36 µM) and 0.03 µg/mL (≈ 0.0552 µM), respectively.
`O=C1c2ccncc2C(=O)c2c(NCCOCCO)ccc(NCCOCCO)c21`: the Ratio in series [3] was 31. In addition, the IC50 in series [5] came out at 267 µg/mL (≈ 642 µM); in [6], 8.7 µg/mL (≈ 20.9 µM).
Take `CC(C)NCCNc1ccc(NCCNC(C)C)c2c1C(=O)c1ccncc1C2=O`: the IC50 worked out at 0.03 µg/mL (≈ 0.0733 µM) in series [1], 3.4 µg/mL (≈ 8.3 µM) in [5] and 0.3 µg/mL (≈ 0.733 µM) in series [6]. For the same molecule, the Ratio in [3] was 11.
As to `CCNCCNc1ccc(NCCNCC)c2c1C(=O)c1ccncc1C2=O`, 0.01 µg/mL (≈ 0.0262 µM) corresponded to half-maximal inhibition in series [1] (IC50).
In the case of `NCCNc1ccc(NCCN)c2c1C(=O)c1cc[n+]([O-])cc1C2=O`, in series [2], the T/C is 200%. Moreover, the Ratio in [3] was 10. Also, the MTD in series [4] is 60 mg/kg/day. Also, the values for the IC50 in [5] and in [6] were 62.6 µg/mL (≈ 183 µM) and 7.3 µg/mL (≈ 21.4 µM), respectively.
Regarding `CCN(CC)CCNc1ccc(NCCN(CC)CC)c2c1C(=O)c1ccncc1C2=O`, the IC50 in [1] is 0.06 µg/mL (≈ 0.137 µM); in series [5], 0.69 µg/mL (≈ 1.58 µM); in series [6], 0.29 µg/mL (≈ 0.663 µM). Moreover, the T/C in [2] is recorded as 122%. For the same molecule, in [3], the Ratio was found to be 2.4. The MTD in [4] is 60 mg/kg/day.
With `CN(C)CCCNc1ccc(NCCCN(C)C)c2c1C(=O)c1ccncc1C2=O`, the IC50 was 0.3 µg/mL (≈ 0.733 µM) in series [1], 0.36 µg/mL (≈ 0.879 µM) in [5] and 0.15 µg/mL (≈ 0.366 µM) in [6]. Also, the Ratio in series [3] came to 2.4.
For `O=C1c2c(O)ccc(O)c2C(=O)c2c(NCCNCCO)ccc(NCCNCCO)c21` [MITOXANTRONE], the figures for the IC50 in [1], in series [5] and in [6] were 0.009 µg/mL (≈ 0.0202 µM), 0.25 µg/mL (≈ 0.562 µM) and 0.009 µg/mL (≈ 0.0202 µM), respectively. The T/C in series [2] was 172% and 138%; in series [29] it was 196%. Moreover, the Ratio in series [3] is 28. Moreover, the LD10 in [8] is 2 mg/kg/day and 4 mg/kg/day. In addition, the MTD in series [4] worked out at 3 mg/kg/day. Besides, the Toxic deaths in [27] is 0; in [28] it was 12; in series [30] it was 43.
On to `O=C1c2ccncc2C(=O)c2c(NCCN3CCCC3)ccc(NCCN3CCCC3)c21`, for which the results for the IC50 in series [1], in [5] and in series [6] were 0.09 µg/mL (≈ 0.208 µM), 0.7 µg/mL (≈ 1.61 µM) and 0.5 µg/mL (≈ 1.15 µM), respectively. The molecule also yielded a T/C in series [2] of 100%. Further, in [3], the Ratio is given as 1.4. Moreover, the MTD in series [4] came to 60 mg/kg/day.
`CNCCNc1ccc(NCCNC)c2c1C(=O)c1ccncc1C2=O.Cl` displayed a T/C in series [2] of 189%. The Ratio in [3] was 36. In addition, the MTD in series [4] came out at 8 mg/kg/day. The values for the IC50 in series [5] and in series [6] were 2.9 µg/mL and 0.08 µg/mL, respectively.
